In PMC7894357 (Chemmedchem, 2020):

Legend:
HIV‐2 = assay type: cell-based; conditions: CEM-TK(-), read-out: EC50 CEM/TK− HIV‐1
In short: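 CEM/TK⁻ cells (~3×10⁵ cells/mL) were infected with HIV‑1(III_B) or HIV‑2(ROD) at 100 CCID₅₀/mL and cultured with serial dilutions of test compound. After 4–5 days at 37 °C in humidified CO₂, giant (syncytium) cell formation was scored microscopically. EC50 is the concentration that halves giant cell formation. Values are mean ±SD of n=2–3 independent experiments.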

[1] = Cytotoxicity: inhibition of CD4+ T-cell; assay type: cell-based; conditions: human, CEM/0 cells (CD4+ T cells)
[2] = previous work; cited from earlier work
[3] = symmetric TriPPPro-compounds, PB pH 7.3; cited from earlier work

Cc1cn([C@H]2C=C[C@@H](CO)O2)c(=O)[nH]c1=O [d4T 1, 3'‐deoxy‐2',3'‐didehydrothymidine]
EC50 (HIV‐2): > 50 µM
CC50 [1]: > 50 µM

CCCCCCCCCC(=O)Oc1ccc(COP(=O)(OCc2ccc(OC(=O)CCCCCCCCC)cc2)OP(=O)(O)OP(=O)(O)OC[C@@H]2C=C[C@H](n3cc(C)c(=O)[nH]c3=O)O2)cc1 [γ‐(AB−C9,AB−C9)‐d4TTP]
half-life in CEM/0 cell extracts (t1/2) [2]: 2.8 h
half-life in PB (t1/2) [3]: 44 h

γ‐(AB−C4,AB−C4)‐d4TTP
half-life in CEM/0 cell extracts (t1/2) [2]: 0.43 h
half-life in PB (t1/2) [3]: 22 h
